The source made the active and inactive calls. The rule behind the calls is not given here.
Assays:
[1] = target: T1, ATP-dependent translocase ABCB1 (Homo sapiens, UniProt P08183); assay: (§1) Inhibition of ABCB1 in human K562/A02 cells assessed as potentiation of adriamycin-mediated cytotoxicity by measuring reduction in ADR IC50 at 5 uM preincubated for 24 hrs followed by compound washout for 24 hrs and subsequent addition of adriamycin measured after 48 hrs by MTT assay relative to control; assay type: cell-based
T1 sequence (P08183 whole entry): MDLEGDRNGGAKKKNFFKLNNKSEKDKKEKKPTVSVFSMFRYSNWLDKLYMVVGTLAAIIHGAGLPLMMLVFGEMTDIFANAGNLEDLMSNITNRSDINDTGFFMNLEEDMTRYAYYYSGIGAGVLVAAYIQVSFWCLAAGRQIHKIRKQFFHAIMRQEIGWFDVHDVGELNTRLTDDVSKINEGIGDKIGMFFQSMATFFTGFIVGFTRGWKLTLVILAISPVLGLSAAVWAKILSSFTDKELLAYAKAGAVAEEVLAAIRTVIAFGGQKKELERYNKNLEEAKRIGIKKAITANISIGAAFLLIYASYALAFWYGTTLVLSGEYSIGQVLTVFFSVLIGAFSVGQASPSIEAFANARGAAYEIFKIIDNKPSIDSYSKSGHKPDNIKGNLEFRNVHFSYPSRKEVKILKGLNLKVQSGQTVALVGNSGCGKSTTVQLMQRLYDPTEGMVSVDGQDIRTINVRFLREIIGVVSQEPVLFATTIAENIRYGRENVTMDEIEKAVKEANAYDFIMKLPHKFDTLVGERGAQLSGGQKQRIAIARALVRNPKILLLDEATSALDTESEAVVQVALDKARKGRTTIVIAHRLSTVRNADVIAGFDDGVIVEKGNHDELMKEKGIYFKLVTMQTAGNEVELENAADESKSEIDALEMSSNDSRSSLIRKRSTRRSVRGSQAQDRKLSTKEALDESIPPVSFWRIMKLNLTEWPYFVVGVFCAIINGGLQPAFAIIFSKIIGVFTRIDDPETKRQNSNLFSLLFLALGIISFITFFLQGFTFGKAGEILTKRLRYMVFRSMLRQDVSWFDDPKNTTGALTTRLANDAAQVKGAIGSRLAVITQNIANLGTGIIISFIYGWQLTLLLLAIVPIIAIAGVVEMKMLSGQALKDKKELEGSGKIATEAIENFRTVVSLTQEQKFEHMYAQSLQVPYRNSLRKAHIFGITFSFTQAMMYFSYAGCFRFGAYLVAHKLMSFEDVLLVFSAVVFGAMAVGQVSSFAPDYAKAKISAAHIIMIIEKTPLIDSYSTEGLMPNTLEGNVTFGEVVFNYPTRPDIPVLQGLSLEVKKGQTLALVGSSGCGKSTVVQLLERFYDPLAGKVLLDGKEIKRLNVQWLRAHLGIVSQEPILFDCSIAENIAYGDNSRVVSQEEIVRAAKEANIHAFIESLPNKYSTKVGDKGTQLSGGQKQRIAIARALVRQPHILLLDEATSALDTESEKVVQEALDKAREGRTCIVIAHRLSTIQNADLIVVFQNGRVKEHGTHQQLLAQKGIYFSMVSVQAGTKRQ
Summary of the method: (§2)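 K562/A02 cells incubated with modulator at 5.0 µM, then washed out. Adriamycin IC50 determined at 0, 6, 12 or 24 h after removal, with an unwashed comparison. Reversal fold = IC50 without inhibitor / IC50 with inhibitor. Mean ± SD of three independent tests.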

K562/A02 [2] = assay: Potentiation of cyclophosphamide-mediated cytotoxicity against human K562/A02 cells at 5 uM after 48 hrs by MTT assay; assay type: functional, cell-based
Summary of the method: (§3)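 K562/A02 cells given daunorubicin, paclitaxel, vinblastine (P-gp substrates) or cyclophosphamide (non-substrate), each with modulator at 5.0 µM; cytotoxicity then measured. Mean ± SD of three independent tests.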

GES1 = assay: Cytotoxicity against human GES-1 cells after 48 hrs by MTT assay; assay type: cell-based; conditions: GES1, 48 h
Summary of the method: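 Survival of GES-1 cells measured across a range of compound concentrations to give the IC50. Mean ± SD of three independent tests.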

[3] = target: T1, ATP-dependent translocase ABCB1; assay: Inhibition of ABCB1 in human K562/A02 cells assessed as potentiation of daunorubicin-mediated cytotoxicity at 5 uM after 48 hrs by MTT assay; assay type: cell-based; summary of the method: as §3
[4] = target: T1, ATP-dependent translocase ABCB1; assay: Inhibition of ABCB1 ATPase in human ABCB1 membrane fraction assessed as decrease in ATPase activity at 0.5 uM preincubated with compound followed by addition of MgATP measured after 1 hr by luciferase reporter gene assay relative to control; assay type: cell membranes
K562 = assay: Cytotoxicity against human K562 cells after 48 hrs by MTT assay; assay type: functional, cell-based; conditions: K562, 48 h
Summary of the method: (§4)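 MTT viability in parental K562 and P-gp-overexpressing K562/A02 cells. Compound alone at a concentration series gives the IC50. Mean ± SD of three independent tests.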

K562/A02 [5] = assay: Cytotoxicity against human K562/A02 cells overexpressing P-gp after 48 hrs by MTT assay; assay type: functional, cell-based; conditions: K562/A02, 48 h; summary of the method: as §4
[6] = target: T1, ATP-dependent translocase ABCB1; assay: Inhibition of ABCB1 in human K562/A02 cells assessed as increase in intracellular adriamycin accumulation at 1 uM after 2.5 hrs by spectrofluorimetric analysis; assay type: cell-based
Summary of the method: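 Intracellular adriamycin measured by its autofluorescence using spectrofluorometry after 2.5 h accumulation in K562/A02 cells. Modulator tested at concentrations up to 5.0 µM; parental K562 and untreated K562/A02 cells as comparators. Mean ± SD of three experiments.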

[7] = target: T1, ATP-dependent translocase ABCB1; assay: Inhibition of ABCB1 in human K562/A02 cells assessed as potentiation of vinblastine-mediated cytotoxicity at 5 uM after 48 hrs by MTT assay; assay type: cell-based; summary of the method: as §3
[8] = Inhibition of CYP3A4 in rat liver microsomes assessed as 6beta-hydroxytestosterone formation at 40 uM using testosterone as substrate by reverse-phase HPLC analysis; assay type: ADME
[9] = target: T1, ATP-dependent translocase ABCB1; assay: as §1, with “washout for 12 hrs and” for “washout for 24 hrs and”; assay type: cell-based; summary of the method: as §2
K562/A02 [10] = assay: Cytotoxicity against human K562/A02 cells assessed as cell survival at 5 uM after 48 hrs by MTT assay relative to control; assay type: cell-based; conditions: k562/a02, 48 h, 5 µM
Summary of the method: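 MTT viability assay in P-gp-overexpressing, ADM-resistant K562/A02 cells, alongside parental K562. […] Values are mean ± SD of three independent tests.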

[11] = Selectivity index, ratio of IC50 for human GES-1 cells to EC50 for inhibition of ABCB1 in human K562/A02 cells assessed as potentiation of adriamycin-induced cytotoxicity by measuring compound concentration required for reduction of ADR IC50
Summary of the method: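 SI = IC50 in GES-1 cells divided by EC50 for reversal of adriamycin resistance in K562/A02 cells.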

[12] = target: T1, ATP-dependent translocase ABCB1; assay: Inhibition of ABCB1 in human K562/A02 cells assessed as increase in intracellular Rh123 accumulation at 5 uM up to 90 mins by flow cytometry; assay type: cell-based; conditions: 1.5 h
Summary of the method: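 K562/A02 cells treated with 5.0 µM modulator; Rh123-associated mean fluorescence intensity read by flow cytometry at 5, 10, 25, 30, 60 and 90 min. Untreated cells as negative control. Mean ± SD of three experiments.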

K562/A02 [13] = assay: Effect on ABCB1 level in human K562/A02 cells at 0.1 to 5 uM after 72 hrs by Western blot analysis; assay type: functional, cell-based
Summary of the method: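 K562/A02 cells exposed to 0.1, 1.0 or 5.0 µmol/L compound for 72 h. ABCB1 detected by western blot; band intensity expressed as a ratio to β-tubulin.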

[14] = target: T1, ATP-dependent translocase ABCB1; assay: as §1, with “washout for 6 hrs and” for “washout for 24 hrs and”; assay type: cell-based; summary of the method: as §2
[15] = target: T1, ATP-dependent translocase ABCB1; assay: Inhibition of ABCB1 in human K562/A02 cells assessed as potentiation of adriamycin-mediated cytotoxicity by measuring reduction in ADR IC50 at 5 uM preincubated for 24 hrs followed by compound washout and subsequent addition of adriamycin measured after 48 hrs by MTT assay relative to control; assay type: cell-based
Summary of the method: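 K562/A02 cells incubated with modulator at 5.0 µM, then washed out. Reversal fold = IC50 without inhibitor / IC50 with inhibitor. Mean ± SD of three independent tests.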

[16] = target: T1, ATP-dependent translocase ABCB1; assay: Inhibition of ABCB1 in human K562/A02 cells assessed as potentiation of paclitaxel-mediated cytotoxicity at 5 uM after 48 hrs by MTT assay; assay type: cell-based; summary of the method: as §3
[17] = target: T1, ATP-dependent translocase ABCB1; assay: Substrate activity at ABCB1 ATPase in human ABCB1 membrane fraction assessed as increase in ATPase activity at 0.5 uM preincubated with compound followed by addition of MgATP measured after 1 hr by luciferase reporter gene assay relative to control; assay type: cell membranes
[18] = target: T1, ATP-dependent translocase ABCB1; assay: Substrate activity at ABCB1 ATPase in human ABCB1 membrane fraction assessed as increase in ATPase activity at 5 uM preincubated with compound followed by addition of MgATP measured after 1 hr by luciferase reporter gene assay relative to control; assay type: cell membranes
[19] = target: T1, ATP-dependent translocase ABCB1; assay: Inhibition of ABCB1 in human K562/A02 cells assessed as potentiation of adriamycin-mediated cytotoxicity by measuring reduction in ADR IC50 at 5 uM after 48 hrs by MTT assay relative to control; assay type: cell-based
Summary of the method: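 K562/A02 cells exposed to a series of adriamycin concentrations with modulator at 5.0 µM; 0.1% DMSO as solvent control. IC50 read by MTT. Reversal fold = IC50 without inhibitor / IC50 with inhibitor. Mean ± SD of three independent tests.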

Row | SMILES | fold change (FC) [1] | IC50 (K562) | IC50 (K562/A02 [5]) | inhibition (INH) [6] | fold change (FC) [9] | inhibition (INH) [12] | fold change (FC) [14] | fold change (FC) [15] | also measured
1 | COc1cc2c(cc1OC)CN(CCc1ccc(NC(=O)c3cccnc3NCc3ccncc3)cc1)CC2 | 7.84 | 55.4 µM | 74.9 µM | Active | 14.54 | Active | 20.03 | 27.98 | Activity (K562/A02 [2]): inactive; IC50 (GES1): > 100 µM; inhibition (INH) [3]: Active; inhibition (INH) [4]: Active; inhibition (INH) [7]: Active; inhibition (INH) [8]: Not Active; Activity (K562/A02 [10]): Non-Toxic; Ratio IC50/EC50 [11]: >836.1; Activity (K562/A02 [13]): inactive; inhibition (INH) [16]: Active
2 | N#CC1(c2ccc(NC(=O)c3cccnc3NCc3ccncc3)cc2)CCCC1 [RIVOCERANIB] | 2.46 | 14.9 to 15.9 µM | 19.8 to 20.8 µM | Active | 3.97 | Active | 6.12 | 7.35 | fold change (FC) [17]: 1.41; fold change (FC) [18]: 2.68; fold change (FC) [19]: 8.63 to 8.71

Reference: ChEMBL document CHEMBL4049408, “Exploration of 2-((Pyridin-4-ylmethyl)amino)nicotinamide Derivatives as Potent Reversal Agents against P-Glycoprotein-Mediated Multidrug Resistance” (J Med Chem, 2017)
